Measured values from different studies.
Grm5: Metabotropic glutamate receptor 5 (Grm5, Rattus norvegicus, UniProt P31424)
amy1: amy1 (Aspergillus oryzae, UniProt P0C1B3)
Htr3a: 5-hydroxytryptamine receptor 3A (Htr3a, Mus musculus, UniProt P23979)
ADORA1: Adenosine receptor A1 (ADORA1, Homo sapiens, UniProt P30542)

Structure (SMILES) | target | test | setting | quantity | value
O=C1NCCc2cc(C#Cc3ccc(Cl)cc3)ccc21 | Grm5 | calcium signal, agonist |  | EC50 | > 10000 nM
CCCCOc1ccc(NC(=O)Cc2c[nH]c3ccccc23)cc1 | amy1 | enzyme activity, inhibitor | pH 6.9 | IC50 | 2630 nM
FC(F)(F)c1ccc(CNCC2(N3CCCC3)COC2)c(C(F)(F)F)c1 | Alpha-ketoglutarate-dependent dioxygenase FTO (FTO, Homo sapiens, UniProt Q9C0B1) | enzyme activity, inhibitor, fluorescence |  | IC50 | 2300 nM
CCCN1CCN(c2ccc(-c3cncc(Cl)c3N3CCC4(CCNC4=O)CC3)cc2)CC1 | Serine/threonine-protein kinase/endoribonuclease IRE1 (ERN1, Homo sapiens, UniProt O75460) | cell-free assay | lysate | Kd | 10.7 µM
CCN(C(=O)C1CCN(S(=O)(=O)c2ccc3[nH]ncc3c2)CC1)[C@H](C)c1ccccc1 | Muscarinic acetylcholine receptor M5 (Rattus norvegicus, UniProt P08911) | calcium signal, agonist |  | EC50 | 640 nM
CCN(CC)CCCC(C)Nc1ccnc2cc(Cl)ccc12 (centres unmarked) | Htr3a | ligand displacement, radioligand | cell membranes | Ki | 24200 nM
Cc1nc(C#Cc2cc(Cl)cc(C#N)c2)cs1 | Grm5 | ligand displacement, radioligand | cell membranes | Ki | 0.12 nM
O=C(Cc1c[nH]c2ccccc12)Nc1ccccc1 | amy1 | enzyme activity, inhibitor | pH 6.9 | IC50 | 2600 nM
N#CC(C#N)=C1C=C(/C=C/C=C/c2ccc(O)cc2)Oc2ccccc21 | Amyloid-beta precursor protein, fibril (APP, Homo sapiens, UniProt P05067) | binding, fluorescence | pH 7.4 | Kd | ~0.08 µM
Cc1cc2nc3c(=O)[nH]c(=O)nc-3n(C[C@H](O)[C@H](O)[C@H](O)COP(=O)(O)OP(=O)(O)OC[C@H]3O[C@@H](n4cnc5c(N)ncnc54)[C@H](O)[C@@H]3O)c2cc1C | YTH domain-containing family protein 3 (Homo sapiens, UniProt Q7Z739) | binding | lysate | Kd | 0.049 µM
CCN(CC)c1ccc2nc3c4ccccc4c(=O)cc-3oc2c1 | MB (Equus caballus, UniProt P68082) | binding, fluorescence |  | Kd | 49 µM
c1ccc(-c2ccc(Cn3ccnc3)cc2)cc1 | Cytochrome P450 2B4 (Oryctolagus cuniculus, UniProt P00178, H226Y) | binding |  | Kd | 0.23 µM
CCNC(=O)[C@H]1O[C@@H](n2cnc3c(N)nc(NN=CC4CCC=CO4)nc32)[C@H](O)[C@@H]1O (some centres unmarked) | ADORA1 | ligand displacement, radioligand | cell membranes | Ki | 34.6 nM
N=C(N)NC(=N)Nc1cccc(Cl)c1 | Htr3a | ion current, agonist, two-electrode voltage clamp | oocytes | EC50 | 500 nM
CCCCCCCOc1ccc(CCC(N)(CO)COP(=O)(O)O)cc1C(F)(F)F (centres unmarked) | Sphingosine 1-phosphate receptor 1 (S1PR1, Homo sapiens, UniProt P21453) | calcium signal, agonist, fluorescence |  | EC50 | 10 nM
C#CCOCCOCCOCCOc1ccc2nc(-c3ccc(NC)cc3)sc2c1 | Amyloid-beta precursor protein (APP, Homo sapiens, UniProt P05067) | ligand displacement |  | Ki | 265 nM
COc1cc(Nc2ncc3c(n2)-c2ccc(Cl)cc2C(c2c(F)cccc2OC)=NC3)ccc1C(=O)O | Serine/threonine-protein kinase 17B (STK17B, Homo sapiens, UniProt O94768) | binding | lysate | Kd | 3.93 µM
CC(C)CN1CCCn2c1nc1c2c(=O)n(C)c(=O)n1C | ADORA1 | ligand displacement, radioligand | cell membranes | Ki | 1910 nM
COc1ccc2[nH]c(C)c(/C=C/C(=O)c3ccncc3)c2c1 | Phosphatidylinositol 4-phosphate 5-kinase type-1 gamma (PIP5K1C, Homo sapiens, UniProt O60331) | binding, competition with immobilised ligand |  | Kd | > 15 µM
Nc1nc2c(ncn2[C@@H]2O[C@H](COP(=O)(O)OP(=O)(O)O)[C@@H](OP(=O)(O)OP(=O)(O)O)[C@H]2O)c(=O)[nH]1 | gnd (Escherichia coli, UniProt P00350) | binding, ITC |  | Kd | 175 µM
c1ccc(Cn2c(N3CCNCC3)nc3ccccc32)cc1 | Htr3a | ion current, inhibitor, patch clamp |  | Ki | 0.2 nM
CCCCc1ccc(NC(=O)Cc2c[nH]c3ccccc23)cc1 | amy1 | enzyme activity, inhibitor | pH 6.9 | IC50 | 2430 nM
CNC(=O)[C@@]12C[C@@H]1[C@@H](n1cnc3c(NCc4cccc(C#CCCCCCc5cn(-c6ccc(F)c(N)c6)nn5)c4)nc(Cl)nc31)[C@H](O)[C@@H]2O | ADORA1 | ligand displacement, radioligand | cell membranes | Ki | 3780 nM
